Compound activity as filed in PubChem BioAssay.
PRMT1 inh: PRMT1 methyltransferase inhibitors, primary screen, biochemical, fluorescence polarization. Protein arginine N-methyltransferase 1 (Homo sapiens), Q99873. recombinant PRMT1, activity-based probe fluorescence polarization. inhibition, % at 2.79 µM. 370,000 compounds, 1.3% hits;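 active = inhibition above about 21% made by adding two undisclosed values, limit read from the data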
Target sequence (Q99873 whole entry, looked up): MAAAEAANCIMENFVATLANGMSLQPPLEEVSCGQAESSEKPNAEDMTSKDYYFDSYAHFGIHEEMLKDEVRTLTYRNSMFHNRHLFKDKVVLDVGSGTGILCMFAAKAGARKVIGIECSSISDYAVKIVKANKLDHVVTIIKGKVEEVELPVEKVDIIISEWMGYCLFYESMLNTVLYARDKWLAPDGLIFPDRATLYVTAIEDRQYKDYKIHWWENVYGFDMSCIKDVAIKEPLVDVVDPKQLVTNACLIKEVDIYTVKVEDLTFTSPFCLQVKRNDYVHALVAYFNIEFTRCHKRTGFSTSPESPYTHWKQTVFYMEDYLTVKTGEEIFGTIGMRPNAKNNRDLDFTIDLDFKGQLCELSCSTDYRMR
GSTO1 inh: inhibitors of recombinant GSTO1, primary screen, counter-screen for RBBP9 inhibitor project, biochemical, fluorescence polarization; Glutathione S-transferase omega-1 (Homo sapiens), P78417; inhibition, % at 5.96 µM; AID 1974, 2009; activity-based probe fluorescence polarization; 300,000 compounds, 1.1% hits;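 active = inhibition above the campaign mean inhibition plus 3 SD, cut at about 35% in these data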;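 note: 0% = GSTO1-1 with DMSO and 100% = wells lacking GSTO1-1 enzyme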
TDP2 absorb: human TDP2 enzyme inhibitors, primary screen, biochemical, epi absorbance, recombinant enzyme; 370,000 compounds, 0.34% hits; AID 720702, 2013; Tyrosyl-DNA phosphodiesterase 2 (Homo sapiens), O95551; T5PNP hydrolysis, p-nitrophenol absorbance 415 nm; inhibition, % at 12.8 µM;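 active = inhibition above the mean of all tested compounds plus 3 SD, set per campaign, cut at about 25% in these data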;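 note: 0% = DMSO with enzyme and 100% = buffer with substrate but no TDP2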
Target sequence (O95551 whole entry, looked up): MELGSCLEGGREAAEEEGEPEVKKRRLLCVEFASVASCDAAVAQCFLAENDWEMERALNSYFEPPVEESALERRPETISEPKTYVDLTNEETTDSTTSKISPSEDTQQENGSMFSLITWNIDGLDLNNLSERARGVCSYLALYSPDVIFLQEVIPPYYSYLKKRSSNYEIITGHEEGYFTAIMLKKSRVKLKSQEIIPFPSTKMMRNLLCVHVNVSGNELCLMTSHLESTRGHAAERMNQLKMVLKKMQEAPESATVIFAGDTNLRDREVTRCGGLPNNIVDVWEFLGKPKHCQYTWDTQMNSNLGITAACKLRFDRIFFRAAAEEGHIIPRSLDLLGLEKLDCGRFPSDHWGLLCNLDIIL
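Read-out basis: percent inhibition. System: recombinant human TDP2. Buffer or medium: Mg2+-containing Tris-HCl buffer, pH 7.5. Repeats: single replicate. Timing: reaction 2 h, 37 °C. Benchmarks: high control without enzyme, low control DMSO plus TDP2. Probe or stimulus: 5 mM T5PNP. Doses: 12.8 µM only. Measured by: epi absorbance of p-nitrophenol freed from T5PNP by hydrolysis.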
PAD4 FP inh: human PAD4 inhibitors, primary screen, biochemical, fluorescence polarization, 1536-well format; Protein-arginine deiminase type-4 (Homo sapiens), Q9UM07; recombinant PAD4, RCA probe fluorescence polarization; inhibition, % at 6.36 µM; 330,000 compounds, 0.41% hits;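 active = percent inhibition above a cutoff equal to the mean of all tested compounds plus 3 SD, cut at about 15% in these data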;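 note: 0% = PAD4 with RCA probe and DMSO and 100% = probe without PAD4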
Apaf-1 inh: inhibitors of human Apaf-1 apoptosome, primary screen, biochemical, DEVD-Rh110 fluorescence, uHTS | Apoptotic protease-activating factor 1 (Homo sapiens), O14727 | reconstituted apoptosome caspase-3 activity | inhibition, % at 20 µM | 330,000 compounds, 0.71% hits | AID 489030, 2010; active = inhibition of at least 40% at 20 µM;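 note: plate controls were DMSO wells for no effect and DEVD-CHO caspase inhibitor wells for full effect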
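System – cell-free apoptosome with Apaf-1, procaspase-3 and caspase-9 · Buffer or medium – pH 7.5 Hepes buffer with CHAPS, BSA, DTT · Also added – cytochrome c with DEVD-Rh110 · Times – 30 min compound preincubation, 50 min activation, room temperature · Technique – Rh110 fluorescence intensity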
* hit, by the source's call; nt = no result shown. Sampled rows, rich in hits. Any-hit rate of the full collection: about 2.6%.

SMILES	PRMT1 inh	GSTO1 inh	TDP2 absorb	PAD4 FP inh	Apaf-1 inh
CCOC(=O)C1(Cc2ccccc2)CCN(Cc2ccnc3ccccc23)CC1	5.6	nt	-2.5	nt	nt
O=C(CCN1C(=O)/C(=C/c2ccccc2F)SC1=S)NCCCN1CCOCC1	3.7	-4.7	2.1	-11.5	6.4
CCCCN(Cc1cc2cc(OC)ccc2[nH]c1=O)C(=O)c1ccco1	24.4*	-3.2	-9.6	0.3	9.9
CCN(C(=O)COC(=O)Cc1coc2cc(C)ccc12)c1c(N)n(Cc2ccccc2)c(=O)[nH]c1=O	0.8	nt	0.8	-8.8	-3.5
COc1ccc(C2Nc3cccc4cccc(c34)N2)cc1	1.7	35.4*	0.8	-3.5	3.1
COc1cc(OC)cc(-c2nnc(Sc3ccc(C=O)cc3[N+](=O)[O-])o2)c1	nt	17.9	nt	26.5*	-2.0
CN1CCCN(S(=O)(=O)c2ccc3c(c2)n(C)c(=O)c(=O)n3C)CC1	-6.3	nt	-3.0	nt	nt
Cc1ccc(C(=O)NC(=C(Cl)Cl)S(=O)(=O)c2ccccc2)cc1	0.8	39.3*	-2.4	3.2	-6.8
O=C(NCCCN1CCCC1)c1ccc2c(c1)N(Cc1ccccc1F)C(=O)c1ccccc1S2=O (stereo unspecified)	1.5	11.7	-3.3	-3.1	25.9
COC(=O)C1=C(C)NC(=O)/C1=C\N(C)C	24.6*	4.8	-5.8	-1.0	0.3
Cc1ccc(S(=O)(=O)N2CCCCC2)cc1C(=O)N(C)CCOc1ccccc1	1.3	4.5	-4.6	-2.3	29.7
O=C1NN(c2ccc(F)c(Cl)c2)C(=O)/C1=C\c1cccc(OC(=O)c2cccs2)c1	24.3*	3.0	-10.2	-1.1	12.5
CCCC1CCC2(CC1)CCC2OC(=O)Nc1cccc(Cl)c1 (stereo unspecified)	-3.6	nt	10.0	nt	nt
COC(CNC(=O)C1CCCN1C(=O)OCc1ccccc1)OC (stereo unspecified)	-2.3	1.6	5.2	1.9	nt
N#Cc1ccsc1NC(=O)C1CC(=O)N(Cc2ccccc2)C1 (stereo unspecified)	-4.0	-8.6	-0.6	-6.3	0.4
Cc1ccccc1NS(=O)(=O)c1ccc(F)cc1	4.4	0.6	-13.6	0.0	-10.0
CCOC(=O)c1c(NC(=O)Cc2ccccc2)sc2c1CC(C)(C)NC2(C)C	-5.3	2.0	-0.5	4.2	27.0
Cc1ccc(Cn2cc(CN3[C@H](c4ccccc4)COc4cc(Br)ccc4S3(=O)=O)nn2)cc1	-3.8	nt	0.0	nt	nt
COc1cccc(C(=Cc2ccc([N+](=O)[O-])cc2)C(=O)O)c1	0.0	nt	4.3	nt	nt
Oc1ccc2c(c1)C1CCCC1(N1CCOCC1)O2 (stereo unspecified)	27.2*	41.8*	4.9	2.7	1.8
CCOc1ccc2nc(NC(=O)CN3C(=O)NC4(CCCC4)C3=O)sc2c1	-2.6	4.1	2.6	-4.0	10.9
CN(CCCN1c2ccccc2CCc2ccccc21)CC(=O)c1ccc(Cl)cc1	nt	3.2	nt	0.3	44.1*
Cc1ccc(N2C(=O)[C@@H]3[C@H](C2=O)C2c4ccccc4C=CN2[C@@H]3C(=O)c2ccco2)c(C)c1 (stereo partly specified)	11.9	28.5	26.4*	-3.2	87.0*
COc1ccccc1Nc1ccc2c(O)cc(S(=O)(=O)O)cc2c1	36.6*	nt	0.3	nt	nt
CCOc1ccc(C2CC=C(C(=O)O)CN2S(=O)(=O)c2ccc(C)cc2)cc1 (stereo unspecified)	2.3	nt	-5.7	nt	nt
SMILES	PRMT1 inh	GSTO1 inh	TDP2 absorb	PAD4 FP inh	Apaf-1 inh
CNc1ccc(Br)cc(C(=O)/C=C/c2ccc(Cl)cc2Cl)c1=O	22.2*	35.0*	8.9	-7.5	33.4
Cc1ccc(NC(=O)CNc2ccccc2N2CCCC2=O)cc1S(=O)(=O)N1CCOCC1	-0.5	nt	4.1	nt	-2.9
COC(=O)[C@@]12CCCCC3=C1N(CCC3)C(=O)[C@H]2CC(=O)N1CCCC1	1.9	nt	-7.5	nt	nt
CC(=O)Oc1cc(C)c(Cl)c2c(OC(C)=O)cc(C(C)=O)c(O)c12	24.1*	nt	6.7	nt	nt
CCOc1ccccc1CNc1ccc(O)cc1	18.9	nt	25.8*	nt	nt
O=C(NC(Cc1ccccc1)c1nc2ccccc2[nH]1)c1cccc([N+](=O)[O-])c1 (stereo unspecified)	1.9	4.8	0.8	-4.5	18.6
COc1ccc(CNC(=O)c2ccc3c(c2)N(C)C(=O)CS3=O)cc1 (stereo unspecified)	22.4*	0.7	11.1	-2.2	-3.2
CN1CCN(Cc2nc3c([nH]2)c(=O)[nH]c(=O)n3C)CC1	-0.2	36.3*	-4.2	-0.2	4.7
Cc1ccc2nc(CCl)[n+]([O-])c(-c3ccccc3)c2c1	0.0	35.5*	5.8	-9.8	2.7
O=C(N/N=C/c1cc2c3c(c1O)CCCN3CCC2)c1ccccc1O	17.0	nt	-2.7	nt	nt
CC(C)[C@@H]1C(=O)N[C@H](Cc2cn(S(=O)(=O)c3ccccc3)c3ccccc23)C(=O)N1C	0.3	nt	9.2	nt	nt
O=C(CCl)Nc1cn(-c2ccccc2)nc1-c1ccccc1	-0.3	51.0*	2.3	3.7	14.5
O=C(OCC#CCSc1nnc(-c2ccc3ccccc3c2)o1)c1cccs1	-1.9	nt	3.6	nt	nt
CCn1c(/C=C/N(C(C)=O)c2ccccc2)[n+](CC)c2ccc(Cl)cc21	1.9	9.3	2.2	-8.2	6.1
C=CCn1c(O)c(CN2CCCCC2)c(C)c(C#N)c1=O	22.3*	11.1	-7.3	1.8	14.6
S=c1[nH]nc(-c2ccco2)n1/N=C/c1ccc(Cl)cc1Cl	22.2*	-8.0	5.4	6.1	19.1
O=c1oc2c3c4c(cc2s1)CCCN4CCC3	75.3*	50.6*	7.1	3.2	11.1
C[C@H](NC(=O)c1cc2c(cn1)[nH]c1ccccc12)C(=O)O	18.8	nt	1.0	nt	5.3
CCOc1ccc(/C=C2\SC(=S)N(CCCC(=O)NCCCN3CCOCC3)C2=O)cc1	1.3	16.3	-9.4	-14.1	42.3*
COCCN(C(=O)COC(=O)c1ccc(-c2ccccc2)cc1)c1c(N)n(Cc2ccccc2)c(=O)[nH]c1=O	-1.8	nt	8.4	nt	nt
O=C(Nn1c(O)c(C=C2N=c3ccccc3=N2)sc1=S)c1ccc(Cl)cc1	11.2	-10.2	8.3	-10.2	12.3
CC1(C(=O)O)CCC(C(=O)Nc2ccc(OC(F)(F)Cl)cc2)C1(C)C (stereo unspecified)	-2.2	8.8	8.4	0.1	11.3
O=C1C(=O)N(Cc2ccc(-c3ccc(F)nc3)cc2)c2ccc(OC(F)(F)F)cc21	1.9	nt	-3.1	nt	nt
COC(=O)c1cc(-c2ccc(C)c3ccccc23)c(=O)n2c1CCC2	-1.3	nt	-2.9	nt	nt
O=C(c1ccc(F)cc1)[C@@H]1[C@@H](C(=O)c2ccccc2)[C@@]2(C(=O)Nc3ccccc32)[C@H]2c3ccccc3C=CN12	nt	6.8	nt	-11.6	72.9*
CC(=O)Nc1ccc2c(O)cc(S(=O)(=O)O)cc2c1	6.5	nt	5.5	nt	nt
CC(=O)NCc1ccc(C(=O)CCl)cc1	2.0	50.2*	-10.6	4.3	-0.7
